# According to publication PMC5435566 (Nature chemical biology, 2017):
# Tests used:
# [1] = tested on: insulin receptor (IR) tyrosine phosphorylation in HepG2 hepatocytes; assay: IR phosphorylation in HepG2 cells; type: cell-based, human; conditions: 10 μM compound overnight, 10 nM insulin 5 min
# In short: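 HepG2 cells were grown in MEM with 10% FBS and pen/strep and confirmed mycoplasma-free. Cells were treated overnight with 10 μM test compound or DMSO in 0.1% FBS medium, then stimulated with 10 nM bovine insulin for 5 min at 37°C. Read-outs were anti-IRβ immunoprecipitation with pY1162/Y1163 Western blot (2 experiments) and pIRβ Y1150/Y1151 sandwich ELISA (5 experiments).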
# human LMPTP-A = biological target: T1, human LMPTP-A (Homo sapiens, UniProt P24666); assay: Isothermal titration calorimetry; type: binding
# T1 sequence (P24666 1-158): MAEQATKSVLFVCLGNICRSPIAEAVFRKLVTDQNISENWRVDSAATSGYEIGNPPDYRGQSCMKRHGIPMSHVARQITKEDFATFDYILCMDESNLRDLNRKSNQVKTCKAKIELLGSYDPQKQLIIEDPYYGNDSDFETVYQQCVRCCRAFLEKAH
# In short: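 ITC was run at 23°C: 2 μl injections of 0.5 mM test compound into 50 μM human LMPTP-A, with or without 200 μM sodium orthovanadate to form the cysteine adduct. Tris runs used 10 mM Tris pH 7.5, 75 mM NaCl, 0.5 mM β-mercaptoethanol, 5% DMSO; parallel runs used phosphate buffer. Kd, ΔH and −TΔS were derived from the titrations.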
# Solubility = type: physicochemical
# [2] = tested on: human LMPTP-A mutants (Y49, Y131, Y132); assay: Inhibition of LMPTP-A mutants, OMFP substrate; type: biochemical; conditions: 0.4 mM OMFP, versus wild-type LMPTP-A
# In short: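 Wild-type and mutant human LMPTP-A were assayed with 0.4 mM OMFP in 50 mM Bis-Tris pH 6.0, 1 mM DTT, 0.01% Triton X-100 at 37°C across test-compound concentrations. OMFP hydrolysis was monitored continuously by fluorescence (ex 485/em 525 nm) and reported as % activity, from 3 independent experiments.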
"Kd (human LMPTP-A; Tris buffer, no vanadate) [µM]",Kd (human LMPTP-A; phosphate buffer) [µM],"−TΔS (human LMPTP-A; Tris buffer, no vanadate) [kcal/mol]",−TΔS (human LMPTP-A; phosphate buffer) [kcal/mol],solubility (Solubility),SMILES,HepG2 IR phosphorylation after insulin stimulation [1],inhibition of LMPTP-A mutated at Y49 and Y132 [2],inhibition of LMPTP-A mutated at Y131 alone or in combination with Y49 and Y132 [2]
,,,,,c1ccc(-c2cc(SCCCN3CCCCC3)c3ccccc3n2)cc1 [Compd. 28],had no effect,,
8 ± 2,10 ± 2,-6.4 ± 0.3,-5.6 ± 0.3,highly soluble,N#Cc1ccccc1-c1cc(NCCCN2CCCCC2)c2ccccc2n1 [Compd. 18],,substantially reduced,completely abolished
